# Screening results as filed in PubChem BioAssay.
# Ec RNAP inh – blocks E. coli RNA polymerase transcription. P0A8V2. fluorescence transcription assay. inhibition, %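 (tested at 10 µM)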. 62,000 compounds, 0.2% hits. AID 559; in the data active = inhibition above about 20%;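 note: 0% = enzyme without compound and 100% = no enzyme blank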
# Target sequence (P0A8V2 whole entry, looked up): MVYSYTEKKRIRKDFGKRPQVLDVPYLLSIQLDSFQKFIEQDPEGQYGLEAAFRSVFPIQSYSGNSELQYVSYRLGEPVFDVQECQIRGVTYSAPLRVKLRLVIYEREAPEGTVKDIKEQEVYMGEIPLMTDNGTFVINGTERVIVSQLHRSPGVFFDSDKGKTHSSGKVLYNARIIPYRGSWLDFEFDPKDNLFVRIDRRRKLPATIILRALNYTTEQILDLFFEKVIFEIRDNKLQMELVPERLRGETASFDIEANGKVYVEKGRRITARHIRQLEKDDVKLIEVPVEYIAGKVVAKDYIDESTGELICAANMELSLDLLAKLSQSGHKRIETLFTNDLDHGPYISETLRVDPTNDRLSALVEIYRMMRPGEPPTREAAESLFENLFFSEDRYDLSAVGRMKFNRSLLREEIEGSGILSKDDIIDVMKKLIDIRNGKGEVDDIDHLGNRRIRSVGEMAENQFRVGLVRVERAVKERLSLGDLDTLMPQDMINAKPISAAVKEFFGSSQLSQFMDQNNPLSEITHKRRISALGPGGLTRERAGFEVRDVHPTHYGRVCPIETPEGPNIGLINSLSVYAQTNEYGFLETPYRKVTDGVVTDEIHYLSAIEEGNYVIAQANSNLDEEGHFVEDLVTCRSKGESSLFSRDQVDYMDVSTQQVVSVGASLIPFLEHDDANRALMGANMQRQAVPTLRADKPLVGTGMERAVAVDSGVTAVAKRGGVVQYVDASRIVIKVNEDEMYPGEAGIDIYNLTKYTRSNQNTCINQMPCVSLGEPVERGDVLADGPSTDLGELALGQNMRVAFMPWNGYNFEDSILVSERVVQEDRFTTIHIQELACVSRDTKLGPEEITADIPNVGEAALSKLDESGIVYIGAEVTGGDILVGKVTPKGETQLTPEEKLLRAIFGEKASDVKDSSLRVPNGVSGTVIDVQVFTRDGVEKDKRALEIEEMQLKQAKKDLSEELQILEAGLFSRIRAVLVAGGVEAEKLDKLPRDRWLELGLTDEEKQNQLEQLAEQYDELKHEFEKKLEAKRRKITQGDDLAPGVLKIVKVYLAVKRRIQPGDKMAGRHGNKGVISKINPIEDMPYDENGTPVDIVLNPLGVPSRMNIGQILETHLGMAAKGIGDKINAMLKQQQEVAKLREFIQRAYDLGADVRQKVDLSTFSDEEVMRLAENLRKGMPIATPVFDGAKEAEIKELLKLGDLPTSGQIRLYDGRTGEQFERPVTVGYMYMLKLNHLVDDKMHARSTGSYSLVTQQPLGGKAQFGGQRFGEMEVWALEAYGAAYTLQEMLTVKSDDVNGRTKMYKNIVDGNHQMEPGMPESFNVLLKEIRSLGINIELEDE
# Ecoli tolC – blocks growth of E. coli BW25113 tolC mutant; growth inhibition, % at 10 µM (by protocol); OD615; 65,000 compounds, 2.2% hits;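 active = growth inhibition at or above a cutoff equal to the mean over every tested compound plus 3 SD, cut at about 60% in these data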;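 note: growth measured after 20 h incubation at 37 °C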
#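 Test system: E. coli BW25113 ΔtolC::kan bacteria | Medium: Kanamycin-containing LB broth (50 µg/mL) | Dosing: One dose of 10 µM final | Times: 20 h incubation with compound, 37 °C | Detection: Optical density read at 615 nm | Read-out basis: Percent growth inhibition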
# MMP-13 inhibitor – blocks human MMP13 activity | P45452 | inhibition, % at 4 µM | 65,000 compounds, 0.07% hits | MMP-13 fTHP FRET cleavage, Mca fluorescence;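 active = inhibition above the mean of compound-free control plate wells plus 3 SD, cut at about 14% in these data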;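 note: 0% = DMSO wells and 100% = wells with reference MMP-13 inhibitor after basal subtraction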
# BAP1 inh – inhibitors of human BAP1 deubiquitinase; calls only at 20 µM; recombinant BAP1, Ub-AMC hydrolysis fluorescence kinetic; stronger effect = lower value; AID 436; 72,000 compounds, 0.48% hits;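 active = activity remaining at or below 50% of control, provided the compound also passes the data quality filters; inactive = the rest, including low values that fail the filters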;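 note: 100% = DMSO wells rate and 0% = substrate alone blank rate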
# E coli WT exp – growth inhibitors of E. coli BW25113 wild type | 98,000 compounds, 0.15% hits | AID 710 | OD600 absorbance | growth inhibition, % at 100 µM;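 active = growth inhibition above about 50% at one test dose, limit read from the data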;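 note: growth measured after 20 h incubation at 37 °C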
# AP complement – orthogonal test for alternative complement pathway inhibitors | inhibition, % at 5 µM | AID 1235 | Human serum alternative complement pathway, LPS-coated ELISA, C3 deposition; tested in compound mixtures | 62,000 compounds, 0.08% hits;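 active = inhibition above 30% in each of the two pooled mixtures holding the compound, so the lower value exceeds 30%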;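 note: 0% = serum in Mg-EGTA without compound and 100% = EDTA serum blank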
#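 Test system: human serum alternative complement pathway, C3 deposition on LPS-coated wells; also added: Plate-bound LPS; doses: 5 µM per compound in ten-compound mixtures; schedule: 1 h at 37 °C; detection: Anti-C3 ELISA, OD 450 nm; evaluation: percent inhibition of C3 deposition onto LPS; repeats: two pool placements per compound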
# An asterisk follows results filed as active; i = inactive; . = no result given; + = active, no number. Only a selection was taken, and hits are over-represented in it overall.
SMILES,Ec RNAP inh,Ecoli tolC,MMP-13 inhibitor,BAP1 inh,E coli WT exp,AP complement
O=C(Nc1ccc(N2CCN(C(=O)c3ccco3)CC2)c(Cl)c1)c1cccs1,-2,71*,5,i,-17,-1
Cc1ccc(-c2nnc(N3CCN(c4ccccn4)CC3)c3ccccc23)cc1,8,100*,2,i,-4,-10
COc1cccc(C(=O)Nc2nnc(-c3ccc(F)cc3)o2)c1,0,16,4,i,.,12
CCCCCCCC/C=C\CCCCCCCC(=O)NCCc1ccc(O)c(O)c1,.,.,.,+,.,.
CCOc1ccc2c(=O)c(Oc3ccccc3OCC)coc2c1,.,.,.,.,5,.
O=C(Nc1nc2c(s1)COc1ccccc1-2)c1cccs1,7,23,-1,i,-16,10
Cc1ccc(C)c(Cn2nnc3c(=O)[nH]c(C(=O)NCC4CCCO4)nc32)c1 (centres undefined),1,7,-1,i,-14,6
COc1ccc(NC(=O)Nc2nonc2C)cc1,.,.,.,i,.,.
O=C(NC1CCCCC1)c1nc2c(nnn2Cc2ccccc2Cl)c(=O)[nH]1,5,76*,0,i,10,1
c1ccc(-c2nc3ccccc3o2)nc1,4,-4,-28,i,9,12
COc1ccc(C)cc1NC(=O)CSc1nnc(COc2ccc(Cl)cc2)n1Cc1ccco1,7,5,-3,i,-3,0
Cc1cc(C)c(C#N)c(SCC(=O)OC2CCCCC2)n1,2,73*,-4,i,-9,8
CC(=O)Oc1ccc2c3c(c(=O)oc2c1)CCC3,.,.,.,i,.,.
CCCc1cc(-c2[nH]ncc2-c2ccc(C(=O)OCC)o2)c(O)cc1O,3,43,-25,i,1,16
O=C(Nc1ccc(C(F)(F)F)cc1)C1CCCN1S(=O)(=O)c1cccc2cccnc12 (centres undefined),7,76*,-3,i,-8,15
COc1cccc(Oc2cnc(N)nc2-c2ccc(OC)cc2O)c1,10,33,5,i,1,6
C=CCNc1ncnc2c1[nH]c1ccc(C)cc12,3,90*,-67,.,82*,-16
CN(c1ccccc1)S(=O)(=O)c1ccc(C(=O)Nc2nnc(-c3ccc(F)cc3)o2)cc1,2,100*,7,i,-8,6
CCOc1cc(CNCCO)cc(Br)c1OCc1ccc(Cl)cc1,.,.,.,.,78*,.
CCOC(=O)c1sc(NC(=O)CSc2n[nH]c(-c3ccccc3)n2)c(C#N)c1C,7,100*,-15,i,-11,7
COc1cc2ccccc2cc1C(=O)Nc1ccc2oc(-c3ccc(Br)cc3)nc2c1,.,.,.,i,.,.
Cc1nc(N)c(C#N)c(-c2ccccc2)c1C,10,-2,-1,i,-5,6
Cn1c(=O)n(Cc2ccccc2)c(=O)c2c1nc1n2CCCN1Cc1ccccc1,6,62*,3,i,9,7
COc1ccc(OC)c(S(=O)(=O)n2cnc3cc(C)c(C)cc32)c1,2,94*,2,i,0,5
C=CCc1c(C)nc(SCc2nc3ccccc3c(=O)[nH]2)[nH]c1=O,10,100*,4,i,5,6
SMILES,Ec RNAP inh,Ecoli tolC,MMP-13 inhibitor,BAP1 inh,E coli WT exp,AP complement
CCOC(=O)C1CCCN(c2nc3ccccc3nc2C(C#N)C(=O)OCC)C1 (centres undefined),.,53,14*,i,-3,-2
COc1ccc(O)c(-c2cn[nH]c2-c2cccs2)c1,.,15,4,i,-6,8
Oc1c(CN2CCN(c3ccccn3)CC2)cc(Cl)c2cccnc12,8,98*,-2,.,54*,4
O=C(Nc1nnc(-c2cccs2)o1)c1ccco1,9,-1,-1,i,6,-5
Cn1cccc1C(=O)Nc1nc(-c2ccccn2)cs1,2,90*,4,i,19,10
Nc1ccc2oc(-c3ccccn3)nc2c1,3,-7,2,i,2,12
COc1ccc(Cn2c(-c3ccco3)nc3oc4ccccc4c(=O)c3c2=O)cc1,4,-31,2,i,-21,1
Oc1ccc(CN2CCc3ccccc3C2)c2cccnc12,.,.,.,.,62*,.
CC(C)(C)c1ccc(-c2nnc(SCCC#N)n2C2CCCC2)cc1,5,61*,2,i,-10,7
O=C(Cc1ccc(Cl)cc1)N1CCN(c2ccc([N+](=O)[O-])cc2)CC1,.,.,.,i,.,.
Cc1[nH]nc(-c2ccc(O)cc2O)c1-c1ccc(Cl)cc1,1,100*,4,i,30,-9
CCCOC(=O)c1ccc(-c2c(C)noc2-c2ccc(OC)cc2O)o1,9,99*,-6,i,-6,-8
